Columns and labels:
[1] = Drug metabolism in mouse liver microsomes assessed as glucuronidation of compound measured as compound remaining after 30 mins by LC/MS analysis; type: ADME; conditions: read-out: Stability
How it was run: (§1)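 Liver microsomes (mouse or rat), 0.5 mg protein/mL, incubated at 37 °C with UDPGA (2 mM) as cofactor for glucuronidation. Parent compound remaining was quantified after 30 and 60 min and expressed as % remaining.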

[2] = Drug metabolism in mouse liver microsomes assessed as glucuronidation of compound measured as compound remaining after 60 mins by LC/MS analysis; type: ADME; conditions: read-out: Stability; how it was run: as §1
[3] = Drug metabolism in rat liver microsomes assessed as glucuronidation of compound measured as compound remaining after 30 mins by LC/MS analysis; type: ADME; conditions: read-out: Stability; how it was run: as §1
[4] = Drug metabolism in human liver microsomes assessed as glucuronidation of compound measured as compound remaining after 30 mins by LC/MS analysis; type: ADME; conditions: read-out: Stability
How it was run: (§2)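 Human liver microsomes (0.5 mg protein/mL) incubated with compound at 37 °C in the presence of UDPGA (2 mM), with a UDPGA-free control incubation. Remaining parent compound quantified after 30 and 60 min and expressed as % remaining.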

[5] = Drug metabolism in rat liver microsomes assessed as glucuronidation of compound measured as compound remaining after 60 mins by LC/MS analysis; type: ADME; conditions: read-out: Stability; how it was run: as §1
[6] = Drug metabolism in human liver microsomes assessed as glucuronidation of compound measured as compound remaining after 60 mins by LC/MS analysis; type: ADME; conditions: read-out: Stability; how it was run: as §2
[7] = Oral bioavailability in CD1 mouse at 30 mg/kg; type: ADME, organism-based; conditions: in vivo
[8] = Plasma clearance in CD1 mouse at 30 mg/kg, po and 10 mg/kg, iv; type: ADME, organism-based
D-amino-acid oxidase = D-amino-acid oxidase (Homo sapiens, UniProt P14920); assay: Inhibition of human D-amino acid oxidase
Chain of D-amino-acid oxidase (P14920 whole entry): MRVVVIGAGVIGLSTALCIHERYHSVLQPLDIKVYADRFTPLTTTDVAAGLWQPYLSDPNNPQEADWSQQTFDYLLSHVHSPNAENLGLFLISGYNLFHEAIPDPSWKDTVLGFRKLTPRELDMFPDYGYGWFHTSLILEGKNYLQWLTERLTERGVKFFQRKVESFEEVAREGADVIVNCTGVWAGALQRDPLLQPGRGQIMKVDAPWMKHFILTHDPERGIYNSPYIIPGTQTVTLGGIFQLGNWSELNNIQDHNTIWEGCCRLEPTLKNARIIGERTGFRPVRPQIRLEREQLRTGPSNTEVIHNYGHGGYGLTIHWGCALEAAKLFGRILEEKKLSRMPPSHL

| SMILES | remaining at 0.5 h [1] | remaining at 1 h [2] | further results |
| --- | --- | --- | --- |
| O=c1[nH]c2ccccc2cc1O | < 1% | < 1% |  |
| O=c1[nH]c2c(F)cc(F)cc2n1O | < 1% | < 1% |  |
| O=c1[nH]cc(CCc2ccccc2)cc1O | 5% | 3% |  |
| O=c1[nH]nc(CCc2cc(F)cc(F)c2)cc1O | 77% | 59% | remaining at 0.5 h [3]: 69%; remaining at 0.5 h [4]: 81%; remaining at 1 h [5]: 51%; remaining at 1 h [6]: 62%; bioavailability [7]: 31%; clearance [8]: 39 mL/min/kg |
| O=c1cc(CSc2ccc(Cl)c(Cl)c2)occ1O | 20% | 5% |  |
| O=C(O)c1cc(CCc2ccc(Cl)cc2)n[nH]1 | 103% | 102% | IC50 (D-amino-acid oxidase): < 1 µM |
| Cc1cc(C(=O)O)n[nH]1 | 92% | 78% |  |
| O=c1[nH]c2cc(F)ccc2cc1O | < 1% | < 1% | remaining at 0.5 h [3]: < 1%; remaining at 1 h [5]: < 1% |
| Oc1noc2cc(Cl)ccc12 | 58% | 33% |  |
| O=c1[nH]c2cccc(Cl)c2cc1O | < 1% | < 1% | remaining at 0.5 h [3]: < 1%; remaining at 1 h [5]: < 1% |
| O=C(O)c1cc2sccc2[nH]1 | 98% | 100% |  |
| O=c1oc2ccccc2cc1O [3-HYDROXYCOUMARIN] | < 1% | < 1% |  |
